Assays:
[1] = Plasma pharmacokinetics, multiple ascending doses; assay type: in vivo, human; settings: for CLss/F / AUC(0-t) / Cmax: mean ± SD; for AUC / Vd/F / concentration at 10 day / half-life / AUC(0-t) / Cmax / Tmax: human, plasma, oral; for AUC(0-t): AUC0-t; for Cmax: C max; for Tmax: T max
Outline: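 This was a double-blind, placebo-controlled design with three cohorts of eight (6 active, 2 placebo). Cohorts received oral 200, 400 or 600 mg q.d. for 10 consecutive days, with extra predose trough samples on days 8 and 9. Plasma drug was measured by validated HPLC-tandem accurate mass spectrometry (5.00–5000 ng/mL). Noncompartmental parameters were reported for day 1 and day 10, with Rac(AUC) = AUC0-τ day 10/AUC0-t day 1.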

[2] = Safety, adverse events, food effect study; assay type: in vivo, human; settings: for AEs / Increased blood triglycerides / Abdominal discomfort / Constipation / Decreased leukocyte count / Decreased lymphocyte count / Decreased neutrophil count / Dermatitis allergic / Dyspepsia / Increased ALT / Increased AST / Increased blood bilirubin / Increased blood cholesterol / Increased blood creatinine / Lethargy / Mouth ulceration / Oropharyngeal pain / Sinus arrythmia / Treatment discontinuation due to AEs / Upper respiratory tract infection: Food effect 600 mg, n (%)
Outline: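 Safety was monitored by vital signs, clinical laboratory tests, physical examination, 12-lead ECG, AEs and SAEs. AEs were coded with MedDRA 23.1 and graded by CTCAE 5.0. Subjects were discharged 6 days after the last dose, with a follow-up visit 8–14 days after the last dose. The safety set comprised randomized subjects who received active drug or placebo and had post-dose safety data.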

[3] = tested on: EGFR, ITK, Lck, SRC, LYN, and JAK3; assay: Selectivity for BTK over other kinases; assay type: biochemical; settings: stated in introduction
[4] = Plasma pharmacokinetics, single ascending dose; assay type: in vivo, human; settings: for CL/F / AUC(0-t): mean ± SD; for T last: median (min, max); for Tmax / half-life / AUC(0-inf) / MRT / Vd/F / AUC(0-t) / Cmax: human, plasma; for Tmax / half-life / AUC(0-inf) / MRT / Vd/F / AUC(0-t): oral; for Cmax: po
Outline: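 Healthy subjects received single oral doses under fasting conditions: 100 mg (three subjects), or 200, 400, 600 or 800 mg in cohorts of eight randomized 6 active:2 placebo, double-blind. Plasma drug was quantified by validated HPLC-tandem accurate mass spectrometry with a calibration range of 5.00–5000 ng/mL. Cmax, Tmax, AUC, t1/2, CL/F, Vz/F and MRT were derived by noncompartmental analysis and reported as mean ± SD (%CV) or median.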

[5] = Preclinical safety in rats; assay type: in vivo; settings: stated in introduction
[6] = 200 mg, MAD 200 mg q.d., Day 10
[7] = 400 mg, MAD 400 mg q.d., Day 10
[8] = 600 mg, MAD 600 mg q.d., Day 10

SMILES: N#CN1C[C@H](n2nc(-c3ccc(Oc4ccc(Cl)cn4)cc3)c(C(N)=O)c2N)CCC12CC2 [SN1011, 5-amino-3-(4-((5-chloro-2-pyridinyl)oxy)phenyl)-1-((6R)-4-cyano-4-azaspiro[2.5]octan-6-yl)-1H-pyrazole-4-carboxamide]
- T last ([1]; MAD 200 mg q.d., Day 1, median (min, max)): 23.7 (23.7, 23.8) h
- CLss/F ([1]; MAD 200 mg q.d., Day 10): 27.2 ± 13.4 (49%) L/h
- T last ([1]; MAD 200 mg q.d., Day 10, median (min, max)): 120.0 (72.0, 120.0) h
- T last ([1]; MAD 400 mg q.d., Day 1, median (min, max)): 23.8 (23.7, 23.9) h
- CLss/F ([1]; MAD 400 mg q.d., Day 10): 27.4 ± 6.2 (23%) L/h
- T last ([1]; MAD 400 mg q.d., Day 10, median (min, max)): 120.0 (120.0, 120.0) h
- T last ([1]; MAD 600 mg q.d., Day 1, median (min, max)): 23.8 (23.7, 23.8) h
- CLss/F ([1]; MAD 600 mg q.d., Day 10): 30.0 ± 9.8 (33%) L/h
- T last ([1]; MAD 600 mg q.d., Day 10, median (min, max)): 120.0 (96.0, 120.0) h
- AUC ([1]; 200 mg): 8690 ± 3420 ng·h/mL
- Vd/F ([1]; 200 mg): 728 ± 161 L
- concentration at 10 day ([1]; 200 mg): 257 ± 111 ng/mL
- half-life ([1]; 200 mg): 20.5 ± 5.3 h
- AUC(0-t) ([1]; 200 mg, MAD 200 mg q.d., Day 1): 4280 ± 1130 ng·h/mL
- AUC(0-t) [1, 6]: 17300 ng·h/mL
- Cmax ([1]; 200 mg, MAD 200 mg q.d., Day 1, N = 5): 260 ± 54.8 ng/mL
- Cmax [1, 6]: 516 ± 172 ng/mL
- Tmax ([1]; 200 mg, MAD 200 mg q.d., Day 1, median (min, max)): 3 h
- Tmax ([1]; 200 mg, MAD 200 mg q.d., Day 10, median (min, max)): 3 h
- AUC ([1]; 400 mg): 15200 ng·h/mL
- Vd/F ([1]; 400 mg): 736 ± 181 L
- concentration at 10 day ([1]; 400 mg): 419 ± 121 ng/mL
- half-life ([1]; 400 mg): 19 ± 5.4 h
- AUC(0-t) ([1]; 400 mg, MAD 400 mg q.d., Day 1): 9170 ± 1640 ng·h/mL
- AUC(0-t) [1, 7]: 26400 ng·h/mL
- Cmax ([1]; 400 mg, MAD 400 mg q.d., Day 1): 727 ± 183 ng/mL
- Cmax [1, 7]: 1070 ± 234 ng/mL
- Tmax ([1]; 400 mg, MAD 400 mg q.d., Day 1, median (min, max)): 4 h
- Tmax ([1]; 400 mg, MAD 400 mg q.d., Day 10, median (min, max)): 3.5 h
- AUC ([1]; 600 mg): 22000 ng·h/mL
- Vd/F ([1]; 600 mg): 872 ± 345 L
- concentration at 10 day ([1]; 600 mg): 531 ± 264 ng/mL
- half-life ([1]; 600 mg): 20.4 ± 4.1 h
- AUC(0-t) ([1]; 600 mg, MAD 600 mg q.d., Day 1): 12200 ng·h/mL
- AUC(0-t) [1, 8]: 40300 ng·h/mL
- Cmax ([1]; 600 mg, MAD 600 mg q.d., Day 1): 910 ± 332 ng/mL
- Cmax [1, 8]: 1600 ± 497 ng/mL
- Tmax ([1]; 600 mg, MAD 600 mg q.d., Day 1, median (min, max)): 4 h
- Tmax ([1]; 600 mg, MAD 600 mg q.d., Day 10, median (min, max)): 2.5 h
- Tmax ([1]; MAD, steady-state conditions, across 200-600 mg q.d.): 2.5 to 3.5 h
- steady-state in the plasma achieved on ([1]; once daily administration): 8 days
- AEs ([2]; Total N = 12): 7 (58.3)
- Increased blood triglycerides ([2]; Total N = 12): 5 (41.7)
- AEs ([2]; column Fasted-Fed): 5 (41.7)
- Abdominal discomfort ([2]; column Fasted-Fed): 0
- Constipation ([2]; column Fasted-Fed): 0
- Decreased leukocyte count ([2]; column Fasted-Fed): 0
- Decreased lymphocyte count ([2]; column Fasted-Fed): 0
- Decreased neutrophil count ([2]; column Fasted-Fed): 0
- Dermatitis allergic ([2]; column Fasted-Fed): 0
- Dyspepsia ([2]; column Fasted-Fed): 0
- Increased ALT ([2]; column Fasted-Fed): 0
- Increased AST ([2]; column Fasted-Fed): 0
- Increased blood bilirubin ([2]; column Fasted-Fed): 0
- Increased blood cholesterol ([2]; column Fasted-Fed): 0
- Increased blood creatinine ([2]; column Fasted-Fed): 0
- Increased blood triglycerides ([2]; column Fasted-Fed): 4 (33.3)
- Lethargy ([2]; column Fasted-Fed): 0
- Mouth ulceration ([2]; column Fasted-Fed): 0
- Oropharyngeal pain ([2]; column Fasted-Fed): 0
- Sinus arrythmia ([2]; column Fasted-Fed): 0
- Treatment discontinuation due to AEs ([2]; column Fasted-Fed): 1 (8.3)
- Upper respiratory tract infection ([2]; column Fasted-Fed): 0
- AEs ([2]; column Fed-Fasted): 2 (18.2)
- Abdominal discomfort ([2]; column Fed-Fasted): 0
- Constipation ([2]; column Fed-Fasted): 0
- Decreased leukocyte count ([2]; column Fed-Fasted): 0
- Decreased lymphocyte count ([2]; column Fed-Fasted): 0
- Decreased neutrophil count ([2]; column Fed-Fasted): 0
- Dermatitis allergic ([2]; column Fed-Fasted): 0
- Dyspepsia ([2]; column Fed-Fasted): 0
- Increased ALT ([2]; column Fed-Fasted): 0
- Increased AST ([2]; column Fed-Fasted): 0
- Increased blood bilirubin ([2]; column Fed-Fasted): 1 (9.1)
- Increased blood cholesterol ([2]; column Fed-Fasted): 0
- Increased blood creatinine ([2]; column Fed-Fasted): 0
- Increased blood triglycerides ([2]; column Fed-Fasted): 1 (9.1)
- Lethargy ([2]; column Fed-Fasted): 0
- Mouth ulceration ([2]; column Fed-Fasted): 0
- Oropharyngeal pain ([2]; column Fed-Fasted): 0
- Sinus arrythmia ([2]; column Fed-Fasted): 0
- Treatment discontinuation due to AEs ([2]; column Fed-Fasted): 0
- Upper respiratory tract infection ([2]; column Fed-Fasted): 0
- subjects who experienced AEs ([2]; food effect study, 12 subjects, 600 mg): 58.3%
- subjects with AE leading to study discontinuation ([2]; food effect study, 12 subjects, increased triglycerides, grade 3): 8.3%
- selectivity for BTK over other kinases [3]: 700 fold
- CL/F ([4]; SAD 100 mg): 49.6 ± 13.9 (28%) L/h
- T last ([4]; SAD 100 mg): 48.0 (48.0, 72.0) h
- CL/F ([4]; SAD 200 mg): 44.8 ± 15.3 (34%) L/h
- T last ([4]; SAD 200 mg): 72.0 (48.0, 96.0) h
- CL/F ([4]; SAD 400 mg): 36.5 ± 9.1 (25%) L/h
- T last ([4]; SAD 400 mg): 96.0 (72.0, 144.0) h
- CL/F ([4]; SAD 600 mg): 43.4 ± 19.5 (45%) L/h
- T last ([4]; SAD 600 mg): 108.0 (72.0, 144.0) h
- CL/F ([4]; SAD 800 mg): 44.8 ± 22.3 (50%) L/h
- T last ([4]; SAD 800 mg): 132.0 (120.0, 144.1) h
- Tmax [4]: 3 to 5 h
- half-life [4]: 15.5 to 21.8 h
- AUC(0-inf) ([4]; 100 mg): 2110 ± 525 ng·h/mL
- MRT ([4]; 100 mg): 26.4 ± 1.7 h
- Tmax ([4]; 100 mg): 4 h
- Vd/F ([4]; 100 mg): 1210 ± 497 L
- half-life ([4]; 100 mg): 16.5 ± 2.1 h
- AUC(0-t) ([4]; 100 mg, AUC0-24, SAD 100 mg): 1240 ± 339 ng·h/mL
- AUC(0-t) ([4]; 100 mg, AUC0-t, SAD 100 mg): 1880 ± 523 ng·h/mL
- AUC(0-inf) ([4]; 200 mg): 4920 ± 1710 ng·h/mL
- MRT ([4]; 200 mg): 22.9 ± 4 h
- Tmax ([4]; 200 mg): 3 h
- Vd/F ([4]; 200 mg): 989 ± 293 L
- half-life ([4]; 200 mg): 15.5 ± 2.4 h
- AUC(0-t) ([4]; 200 mg, AUC0-24, SAD 200 mg): 3210 ± 1190 ng·h/mL
- AUC(0-t) ([4]; 200 mg, AUC0-t, SAD 200 mg): 4700 ± 1730 ng·h/mL
- AUC(0-inf) ([4]; 400 mg): 11600 ng·h/mL
- MRT ([4]; 400 mg): 29.4 ± 9.9 h
- Tmax ([4]; 400 mg): 3.5 h
- Vd/F ([4]; 400 mg): 997 ± 350 L
- half-life ([4]; 400 mg): 19.3 ± 6.5 h
- AUC(0-t) ([4]; 400 mg, AUC0-24, SAD 400 mg): 6510 ± 1960 ng·h/mL
- AUC(0-t) ([4]; 400 mg, AUC0-t, SAD 400 mg): 11300 ng·h/mL
- AUC(0-inf) ([4]; 600 mg): 16800 ng·h/mL
- MRT ([4]; 600 mg): 28.7 ± 8.5 h
- Tmax ([4]; 600 mg): 4 h
- Vd/F ([4]; 600 mg): 1060 ± 227 L
- half-life ([4]; 600 mg): 19.1 ± 6.4 h
- AUC(0-t) ([4]; 600 mg, AUC0-24, SAD 600 mg): 9100 ± 3420 ng·h/mL
- AUC(0-t) ([4]; 600 mg, AUC0-t, SAD 600 mg): 16400 ng·h/mL
- AUC(0-inf) ([4]; 800 mg): 22300 ng·h/mL
- MRT ([4]; 800 mg): 31.1 ± 6.3 h
- Tmax ([4]; 800 mg): 5 h
- Vd/F ([4]; 800 mg): 1400 ± 760 L
- half-life ([4]; 800 mg): 21.8 ± 4.1 h
- AUC(0-t) ([4]; 800 mg, AUC0-24, SAD 800 mg): 11500 ng·h/mL
- AUC(0-t) ([4]; 800 mg, AUC0-t, SAD 800 mg): 21900 ng·h/mL
- Cmax ([4]; 100 mg): 84.2 ± 16.4 ng/mL
- Cmax ([4]; 200 mg): 293 ± 132 ng/mL
- Cmax ([4]; 400 mg): 487 ± 221 ng/mL
- Cmax ([4]; 600 mg): 674 ± 259 ng/mL
- Cmax ([4]; 800 mg): 779 ± 405 ng/mL
- safety profile [5]: acceptable safety profile

Reference: article PMC10582678 (Clinical and Translational Science, 2023)
